# Laboratory results reported in ChEMBL document CHEMBL2331552, “Identification of RO4597014, a Glucokinase Activator Studied in the Clinic for the Treatment of Type 2 Diabetes” (ACS Med Chem Lett, 2013).
# Experiments:
# Mus musculus [1] = experiment: Antidiabetic activity in C57Bl/6J mouse assessed as change in blood glucose level at 50 mg/kg, po after 4 hrs relative to vehicle-treated control; type: functional
# Method in brief: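 C57Bl/6J mice, 2 months old, n = 6 per group, fasted 2 h, received 50 mg/kg orally or vehicle. Blood was sampled at 2, 4, 6 and 8 h after dosing. The recorded value is % blood glucose change versus vehicle at 4 h.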
# hERG (KCNH2) = hERG (KCNH2) (Homo sapiens, UniProt Q12809); experiment: Inhibition of human ERG channel at 10 uM by patch clamp method
# [2] = molecular target: T1, Hexokinase-4 (Homo sapiens) (UniProt P35557); experiment: Activation of glucokinase (unknown origin) using glucose as substrate assessed as stimulation concentration required to achieve 150% activity relative to control
# T1 sequence (whole entry): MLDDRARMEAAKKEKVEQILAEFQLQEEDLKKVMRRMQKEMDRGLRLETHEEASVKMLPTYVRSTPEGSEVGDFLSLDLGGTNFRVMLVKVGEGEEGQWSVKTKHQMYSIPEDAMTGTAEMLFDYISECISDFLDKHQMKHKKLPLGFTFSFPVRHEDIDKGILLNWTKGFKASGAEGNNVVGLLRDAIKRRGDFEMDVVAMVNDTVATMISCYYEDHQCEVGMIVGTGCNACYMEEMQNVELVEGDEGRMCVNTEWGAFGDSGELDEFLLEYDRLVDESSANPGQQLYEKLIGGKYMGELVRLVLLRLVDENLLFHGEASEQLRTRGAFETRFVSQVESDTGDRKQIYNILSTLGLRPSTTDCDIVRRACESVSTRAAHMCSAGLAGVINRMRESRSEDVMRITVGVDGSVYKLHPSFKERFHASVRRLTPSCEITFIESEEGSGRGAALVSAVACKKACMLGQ
# Method in brief: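 Read-out is the compound concentration giving GK activity 150% of control (SC1.5). Values are means of at least three independent assays. Assay CV averaged 15%.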
# [3] = Metabolic stability in human hepatocytes after 3 hrs by LC-MS/MS analysis; type: ADME, cell-based, Hepatocyte; conditions: read-out: Stability
# Mus musculus [4] = experiment: Antidiabetic activity in po dosed diet induced obese C57Bl/6J mouse assessed as reduction in blood glucose level after 2 to 4 hrs; type: functional
# Method in brief: (§1)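 Diet-induced obese C57Bl/6J mice were used: 6 months old, on high-fat diet for 4 months, n = 9 per dose. Oral doses were 7.5, 15 and 30 mg/kg. Basal blood glucose lowering was read at 2 and 4 h post-dose.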
# Mus musculus [5] = experiment: Antidiabetic activity in diet induced obese C57Bl/6J mouse assessed as reduction in blood glucose level at 15 mg/kg, po after 2 to 4 hrs; type: functional; design: scale not given: the % may be the effect or the level left; method in brief: as §1
# Mus musculus [6] = experiment: Antidiabetic activity in po dosed diet induced obese C57Bl/6J mouse assessed as lowering blood glucose level; type: functional, organism-based
# Method in brief: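 Diet-induced obese C57Bl/6J mice were used: 6 months old, 4 months on high-fat diet, n = 9 per dose. Oral doses were 7.5, 15 and 30 mg/kg, with glucose followed at 2 and 4 h post-dose. The dose giving 25% glucose lowering (ED25) was reported.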
# Mus musculus [7] = experiment: Antidiabetic activity in diet induced obese C57Bl/6J mouse assessed as reduction in blood glucose level at 30 mg/kg, po after 2 to 4 hrs; type: functional; design: scale not given: the % may be the effect or the level left; method in brief: as §1
# [8] = Oral bioavailability in dog at 30 mg/kg; type: ADME, organism-based, Canis lupus familiaris; conditions: in vivo
# [9] = Tmax in dog at 30 mg/kg, po; type: ADME, organism-based, Canis lupus familiaris; design: dose 30 mg/kg, route oral; conditions: in vivo
# [10] = Cmax in dog at 30 mg/kg, po; type: ADME, organism-based, Canis lupus familiaris; design: dose 30 mg/kg, route oral; conditions: in vivo
# [11] = AUC (0 to infinity) in dog at 30 mg/kg, po; type: ADME, organism-based, Canis lupus familiaris; design: time infinity, dose 30 mg/kg, route oral; conditions: plasma
# [12] = AUC (0 to infinity) in dog at 10 mg/kg, iv; type: ADME, organism-based, Canis lupus familiaris; design: time infinity, dose 10 mg/kg, route intravenous; conditions: plasma
# [13] = Clearance in dog at 10 mg/kg, iv; type: ADME, organism-based, Canis lupus familiaris; design: dose 10 mg/kg, route intravenous; conditions: in vivo
# [14] = Volume of distribution at steady state in dog at 10 mg/kg, iv; type: ADME, organism-based, Canis lupus familiaris; design: dose 10 mg/kg, route intravenous; conditions: in vivo, read-out: Vdss
# [15] = Oral bioavailability in C57Bl/6J mouse at 30 mg/kg; type: ADME, organism-based; conditions: in vivo
# [16] = Tmax in C57Bl/6J mouse at 30 mg/kg, po; type: ADME, organism-based; design: dose 30 mg/kg, route oral; conditions: in vivo
# [17] = Cmax in C57Bl/6J mouse at 30 mg/kg, po; type: ADME, organism-based; design: dose 30 mg/kg, route oral; conditions: in vivo
# [18] = AUC (0 to infinity) in C57Bl/6J mouse at 30 mg/kg, po; type: ADME, organism-based; design: time infinity, dose 30 mg/kg, route oral; conditions: plasma
# [19] = AUC (0 to infinity) in C57Bl/6J mouse at 10 mg/kg, iv; type: ADME, organism-based; design: time infinity, dose 10 mg/kg, route intravenous; conditions: plasma
# [20] = Volume of distribution at steady state in C57Bl/6J mouse at 10 mg/kg, iv; type: ADME, organism-based; design: dose 10 mg/kg, route intravenous; conditions: in vivo, read-out: Vdss
# [21] = Clearance in C57Bl/6J mouse at 10 mg/kg, iv; type: ADME, organism-based; design: dose 10 mg/kg, route intravenous; conditions: in vivo
# Liver microsomes = experiment: Covalent binding to human liver microsomes after 30 mins in presence of NADPH per mg of protein; type: ADME, Microsome; conditions: 0.5 h
# Method in brief: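 Covalent binding to human liver microsomes was measured with NADPH over 30 min. It is expressed per mg protein.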
# [22] = Inhibition of cytochrome P450 (unknown origin); type: ADME, Homo sapiens
# Method in brief: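 IC50 was measured against 7 CYP isoforms.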
# [23] = molecular target: Voltage-gated inwardly rectifying potassium channel KCNH2 (Homo sapiens, UniProt Q12809); experiment: Inhibition of human ERG channel
# Method in brief: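 hERG potassium channel current was measured by patch clamp at varied concentrations. IC50 was taken from the concentration-dependent inhibition.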
# [24] = Fraction unbound in human plasma; type: ADME, cell-free
# [25] = Apparent permeability of the compound across human Caco2 cells; type: ADME, cell-based; conditions: Caco-2
# [26] = Dissociation constant, pKa of the compound; type: physicochemical
# [27] = Solubility of the compound at pH 7.4; type: physicochemical; conditions: buffer
# [28] = Lipophilicity, log D of the compound at pH 7.4; type: physicochemical; conditions: buffer
# [29] = molecular target: T1, Hexokinase-4 (Homo sapiens); experiment: Activation of human recombinant glucokinase using glucose as substrate
# Method in brief: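 Recombinant human GK was run across a range of glucose concentrations with varied activator levels. Vmax and the glucose SC0.5 (concentration reaching half Vmax) were derived.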
# Sequence of hERG (KCNH2) (Q12809 whole entry): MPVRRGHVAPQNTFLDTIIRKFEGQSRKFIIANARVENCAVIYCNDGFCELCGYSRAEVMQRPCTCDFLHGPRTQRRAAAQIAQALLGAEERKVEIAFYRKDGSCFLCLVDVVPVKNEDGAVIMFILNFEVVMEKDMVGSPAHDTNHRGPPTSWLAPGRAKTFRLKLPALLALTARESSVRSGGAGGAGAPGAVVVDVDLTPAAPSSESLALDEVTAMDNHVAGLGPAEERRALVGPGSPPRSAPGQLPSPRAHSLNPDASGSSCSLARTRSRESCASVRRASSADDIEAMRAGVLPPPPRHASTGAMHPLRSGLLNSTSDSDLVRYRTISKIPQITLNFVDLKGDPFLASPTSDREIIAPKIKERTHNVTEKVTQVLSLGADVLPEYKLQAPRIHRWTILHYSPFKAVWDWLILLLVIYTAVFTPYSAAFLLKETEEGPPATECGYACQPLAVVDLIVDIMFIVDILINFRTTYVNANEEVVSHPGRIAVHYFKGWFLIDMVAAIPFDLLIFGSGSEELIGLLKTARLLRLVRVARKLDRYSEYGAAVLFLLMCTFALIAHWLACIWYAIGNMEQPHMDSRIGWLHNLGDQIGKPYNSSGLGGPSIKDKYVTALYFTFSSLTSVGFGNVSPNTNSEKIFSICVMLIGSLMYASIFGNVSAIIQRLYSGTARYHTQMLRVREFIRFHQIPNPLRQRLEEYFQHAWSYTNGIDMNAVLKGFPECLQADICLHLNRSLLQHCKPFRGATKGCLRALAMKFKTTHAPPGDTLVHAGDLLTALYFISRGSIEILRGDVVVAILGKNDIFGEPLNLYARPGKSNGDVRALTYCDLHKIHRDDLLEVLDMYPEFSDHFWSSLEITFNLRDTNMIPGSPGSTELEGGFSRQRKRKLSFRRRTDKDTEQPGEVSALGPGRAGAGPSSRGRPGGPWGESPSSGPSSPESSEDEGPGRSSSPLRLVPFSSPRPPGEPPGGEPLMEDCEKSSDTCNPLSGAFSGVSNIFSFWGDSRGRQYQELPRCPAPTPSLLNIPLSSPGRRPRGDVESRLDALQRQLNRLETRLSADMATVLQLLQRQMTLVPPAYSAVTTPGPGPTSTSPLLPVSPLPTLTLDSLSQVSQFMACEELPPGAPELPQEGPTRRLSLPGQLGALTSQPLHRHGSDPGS
# Sequence of Voltage-gated inwardly rectifying potassium channel KCNH2 (Q12809 whole entry): as above
structure (smiles),measurement,setting,value
C[S+]([O-])c1cnc(NC(=O)[C@H](CC2CCCC2)c2ccc(S(C)(=O)=O)c(Cl)c2)cn1 (stereo not given in full),Activity,Mus musculus [1],-26%
same,inhibition at 10 µM,hERG (KCNH2),27%
same,Activity,[2],0.4 µM
CS(=O)(=O)c1ccc([C@@H](CC2CCCC2)C(=O)Nc2cnccn2)cc1Cl,Activity,Mus musculus [1],-53%
same,Activity,[2],0.11 µM
CS(=O)(=O)Cc1cnc(NC(=O)[C@H](CC2CCCC2)c2ccc(S(C)(=O)=O)c(Cl)c2)cn1,Activity,Mus musculus [1],-39%
same,Activity,[2],0.26 µM
CC(C)(O)[C@@H](O)c1cnc(NC(=O)[C@H](CC2CCCC2)c2ccc(S(C)(=O)=O)c(Cl)c2)cn1,Activity,Mus musculus [1],-44%
same,Activity,[2],0.31 µM
CS(=O)(=O)c1ccc([C@@H](CC2CCCC2)C(=O)Nc2cnc(OC[C@H](O)CO)cn2)cc1Cl,Activity,Mus musculus [1],-38%
same,Activity,[2],0.19 µM
CS(=O)(=O)c1ccc([C@@H](CC2CCCC2)C(=O)Nc2cnc(CCC3(O)CCOCC3)cn2)cc1Cl,Activity,Mus musculus [1],-43%
same,inhibition at 10 µM,hERG (KCNH2),40%
same,Activity,[2],0.13 µM
COc1cc(C(CC2CCCC2)C(=O)Nc2cnccn2)ccc1S(C)(=O)=O (stereo not given),inhibition at 10 µM,hERG (KCNH2),36%
same,Activity,[2],1.9 µM
CS(=O)(=O)c1ccc([C@@H](CC2CCCC2)C(=O)Nc2cnc([C@@H](O)CO)cn2)cc1Cl,Activity,Mus musculus [1],-35%
same,inhibition at 10 µM,hERG (KCNH2),21%
same,Activity,[2],1.1 µM
CC(C)(O)C#Cc1cnc(NC(=O)[C@H](CC2CCCC2)c2ccc(S(C)(=O)=O)c(Cl)c2)cn1,Activity,Mus musculus [1],-48%
same,Activity,[2],0.056 µM
CS(=O)(=O)c1ccc(C(CC2CCOC2)C(=O)Nc2cnccn2)cc1Cl (stereo not given),Activity,[2],3.6 µM
CS(=O)(=O)c1ccc([C@@H](CC2CCCC2)C(=O)Nc2cnc([C@H](O)CO)cn2)cc1Cl,remaining at 3 h,[3],95%
same,ED25,Mus musculus [4],10 mg/kg
same,Activity,Mus musculus [5],32%
same,Activity,Mus musculus [6],Dose-dependent effect
same,Activity,Mus musculus [7],45%
same,bioavailability,[8],84%
same,Tmax,[9],7.3 h
same,Cmax,[10],3790 ng/mL
same,AUC(0-inf),[11],54500 ng·h/mL
same,AUC(0-inf),[12],21600 ng·h/mL
same,clearance,[13],8 mL/min/kg
same,Vd,[14],1.69 L/kg
same,bioavailability,[15],50.3%
same,Tmax,[16],4 h
same,Cmax,[17],1310 ng/mL
same,AUC(0-inf),[18],12100 ng·h/mL
same,AUC(0-inf),[19],8010 ng·h/mL
same,Vd,[20],1.44 L/kg
same,clearance,[21],20.8 mL/min/kg
same,Activity,Liver microsomes,33 pmol
same,IC50,[22],> 30 µM
same,IC50,[23],70 µM
same,fraction unbound,[24],0.1
same,Papp,[25],3.36 ×10⁻⁶ cm/s
same,pKa,[26],11.4
same,solubility,[27],170 µg/mL
same,logD,[28],2.7
same,Activity,[29],Dose-dependent effect
same,Activity,Mus musculus [1],-44%
same,inhibition at 10 µM,hERG (KCNH2),22%
same,Activity,[2],0.26 µM
CS(=O)(=O)c1ccc([C@@H](CC2CCCC2)C(=O)Nc2cnc(OC[C@@H](O)CO)cn2)cc1Cl,Activity,Mus musculus [1],-29%
same,Activity,[2],0.3 µM
CSc1cnc(NC(=O)[C@H](CC2CCCC2)c2ccc(S(C)(=O)=O)c(Cl)c2)cn1,Activity,Mus musculus [1],-26%
same,Activity,[2],0.054 µM
CS(=O)(=O)c1ccc([C@@H](CC2CCCC2)C(=O)Nc2cnc(C#CC3(O)CCOCC3)cn2)cc1Cl,Activity,Mus musculus [1],-45%
same,Activity,[2],0.075 µM
CS(=O)(=O)c1ccc(C(CC2CCOCC2)C(=O)Nc2cnccn2)cc1Cl (stereo not given),Activity,Mus musculus [1],-5.6%
same,inhibition at 10 µM,hERG (KCNH2),8.1%
same,Activity,[2],1.4 µM
CN(C)CC#Cc1cnc(NC(=O)[C@H](CC2CCCC2)c2ccc(S(C)(=O)=O)c(Cl)c2)cn1,Activity,Mus musculus [1],-46%
same,inhibition at 10 µM,hERG (KCNH2),86%
same,Activity,[2],0.11 µM
CS(=O)(=O)c1ccc([C@@H](CC2CCCC2)C(=O)Nc2cnc(C(=O)NO)cn2)cc1Cl,Activity,Mus musculus [1],-14%
same,inhibition at 10 µM,hERG (KCNH2),37%
same,Activity,[2],0.41 µM
COCC#Cc1cnc(NC(=O)[C@H](CC2CCCC2)c2ccc(S(C)(=O)=O)c(Cl)c2)cn1,Activity,Mus musculus [1],-49%
same,inhibition at 10 µM,hERG (KCNH2),53%
same,Activity,[2],0.14 µM
CS(=O)(=O)c1ccc([C@@H](CC2CCCC2)C(=O)Nc2cnc(C#CCO)cn2)cc1Cl,Activity,Mus musculus [1],-46%
same,inhibition at 10 µM,hERG (KCNH2),46%
same,Activity,[2],0.022 µM
CS(=O)(=O)c1ccc([C@@H](CC2CCCC2)C(=O)Nc2cnc(/C(N)=N\O)cn2)cc1Cl,Activity,Mus musculus [1],-53%
same,inhibition at 10 µM,hERG (KCNH2),50%
same,Activity,[2],0.037 µM
C/C(=N/O)c1cnc(NC(=O)[C@H](CC2CCCC2)c2ccc(S(C)(=O)=O)c(Cl)c2)cn1,Activity,Mus musculus [1],-43%
same,inhibition at 10 µM,hERG (KCNH2),73%
same,Activity,[2],0.059 µM
